From ChEMBL document CHEMBL2375259, “Arylpiperazines as fatty acid transport protein 1 (FATP1) inhibitors with improved potency and pharmacokinetic properties” (Bioorg Med Chem Lett, 2013)
Converted amounts (≈) assume the structure as drawn. The source made the active and inactive calls. The rule behind the calls is not given here.

Tests used:
[1] = target: Long-chain fatty acid transport protein 1 (Mus musculus, UniProt Q60714); assay: Inhibition of mouse FLAG-tagged FATP1-mediated [1-14C] oleic acid conversion to [1-14C] oleoyl-CoA after 20 mins by scintillation counting analysis
In short: (§1)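 Purified FLAG-tagged human or mouse FATP1 run in a cell-free acyl-CoA synthetase assay. Protein incubated with 10 µM [1-14C]oleic acid, 0.5 mM ATP, 0.5 mM CoA, 5 mM MgCl2, 30 mM NaCl, 0.05% Triton X-100 and 2 mM DTT in 100 mM Tris-HCl pH 7.4 for 20 min at 37 °C. Free oleate removed by heptane washes. Aqueous-phase radioactivity counted by scintillation. FLAG-luciferase background subtracted. IC50 is the mean of n ≥ 2.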

[2] = target: Long-chain fatty acid transport protein 1 (Homo sapiens, UniProt Q6PCB7); assay: Inhibition of human FLAG-tagged FATP1-mediated [1-14C] oleic acid conversion to [1-14C] oleoyl-CoA after 20 mins by scintillation counting analysis; in short: as §1
[3] = 1-Octanol-phosphate buffered saline distribution coefficient, log D of the compound at pH 7.4; format: physicochemical
In short: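 logD measured by partitioning between 1-octanol and phosphate-buffered saline, pH 7.4.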

[4] = Metabolic stability in mouse liver microsomes assessed as compound remaining after 0.5 hr; format: ADME, Microsome; settings: read-out: Stability
In short: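 Test compound incubated 0.5 h with mouse liver microsomes. Result given as percent of parent remaining.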

[5] = Oral bioavailability in mouse at 10 mg/kg; format: ADME, organism-based; settings: in vivo
[6] = Plasma protein binding in mouse at 10 mg/kg, po; format: ADME, organism-based; design: dose 10 mg/kg, route oral; settings: read-out: PPB (converted)
In short: (§2)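 Unbound fraction (%) measured in mouse plasma.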

[7] = Cmax in mouse at 10 mg/kg, po; format: ADME, organism-based; design: dose 10 mg/kg, route oral; settings: in vivo
In short: (§3)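 Single 10 mg/kg oral dose to mice in DMA/PG/(20% HPβCD in saline) 10/10/80. Values are the mean of three mice.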

[8] = Solubility in Japanese Pharmacopoeia second fluid; format: physicochemical; settings: pH 6.8
Mus musculus [9] = assay: Free Cmax in mouse at 10 mg/kg, po; format: ADME, organism-based; design: dose 10 mg/kg, route oral; settings: in vivo
In short: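 Free Cmax calculated as plasma unbound fraction (%) multiplied against the […], from mice given 10 mg/kg orally in DMA/PG/(20% HPβCD/saline) 10/10/80, n = 3.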

[10] = Solubility in Japanese Pharmacopoeia first fluid; format: physicochemical; settings: pH 1.2
[11] = Clearance in mouse at 5 mg/kg, iv; format: ADME, organism-based; design: dose 5 mg/kg, route intravenous; settings: in vivo
[12] = Fraction unbound in mouse plasma at 10 mg/kg, po; format: ADME, organism-based; design: dose 10 mg/kg, route oral; in short: as §2
Mus musculus [13] = assay: In vivo inhibition of FATP1 in high-fat diet fed mouse assessed as decrease in triglyceride content in liver at 10 to 100 mg/kg, po after 4 weeks; format: functional, organism-based
In short: (§4)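 Mice kept on a high-fat diet for 4 weeks and given the compound orally at 3/10/30, 10/30/100 or 1/10/100 mg/kg. The 1–100 mg/kg series was run for 3 weeks. Triglyceride content measured in liver, white gastrocnemius and soleus, compared against HFD vehicle controls, P < 0.05.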

[14] = Tmax in mouse at 10 mg/kg, po; format: ADME, organism-based; design: dose 10 mg/kg, route oral; settings: in vivo; in short: as §3
[15] = Ratio of drug uptake in soleus muscle to plasma in mouse at 10 mg/kg, po after 1 week of repeated compound administration; format: ADME, organism-based; design: dose 10 mg/kg, route oral
In short: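 Mice received repeated oral dosing at 10 mg/kg for 1 week. Soleus and plasma concentrations measured 3 h after dosing. Kp taken as the soleus-to-plasma ratio.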

[16] = Volume of distribution in mouse at 5 mg/kg, iv; format: ADME, organism-based; design: dose 5 mg/kg, route intravenous; settings: in vivo
[17] = AUC in mouse at 10 mg/kg, po; format: ADME, organism-based; design: dose 10 mg/kg, route oral; settings: plasma; in short: as §3
Mus musculus [18] = assay: In vivo inhibition of FATP1 in high-fat diet fed mouse assessed as decrease in triglyceride content in white gastrocnemius muscle at 10 to 100 mg/kg, po after 4 weeks; format: functional, organism-based; in short: as §4
Mus musculus [19] = assay: In vivo inhibition of FATP1 in high-fat diet fed mouse assessed as decrease in triglyceride content in soleus muscle at 10 to 100 mg/kg, po after 4 weeks; format: functional, organism-based; in short: as §4
Mus musculus [20] = assay: In vivo inhibition of FATP1 in high-fat diet fed mouse assessed as decrease in triglyceride content in soleus muscle at 3 to 30 mg/kg, po after 4 weeks; format: functional, organism-based; in short: as §4
Mus musculus [21] = assay: In vivo inhibition of FATP1 in high-fat diet fed mouse assessed as decrease in triglyceride content in white gastrocnemius muscle at 3 to 30 mg/kg, po after 4 weeks; format: functional, organism-based; in short: as §4
Mus musculus [22] = assay: In vivo inhibition of FATP1 in high-fat diet fed mouse assessed as decrease in triglyceride content in liver at 3 to 30 mg/kg, po after 4 weeks; format: functional, organism-based; in short: as §4
[23] = Clearance in mouse at 1 mg/kg, iv; format: ADME, organism-based; design: dose 1 mg/kg, route intravenous; settings: in vivo
In short: (§5)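 Single 1 mg/kg intravenous dose to mice in DMA/PG/(20% HPβCD in saline) 10/10/80. Values are the mean of two mice.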

[24] = Volume of distribution in mouse at 1 mg/kg, iv; format: ADME, organism-based; design: dose 1 mg/kg, route intravenous; settings: in vivo; in short: as §5
Mus musculus [25] = assay: In vivo inhibition of FATP1 in high-fat diet fed mouse assessed as decrease in triglyceride content in soleus muscle at 1 to 100 mg/kg, po after 3 weeks
Mus musculus [26] = assay: In vivo inhibition of FATP1 in high-fat diet fed mouse assessed as decrease in triglyceride content in white gastrocnemius muscle at 1 to 100 mg/kg, po after 3 weeks
Mus musculus [27] = assay: In vivo inhibition of FATP1 in high-fat diet fed mouse assessed as decrease in triglyceride content in liver at 1 to 100 mg/kg, po after 3 weeks

Chain of Long-chain fatty acid transport protein 1 (Homo sapiens, UniProt Q6PCB7) (Q6PCB7 whole entry): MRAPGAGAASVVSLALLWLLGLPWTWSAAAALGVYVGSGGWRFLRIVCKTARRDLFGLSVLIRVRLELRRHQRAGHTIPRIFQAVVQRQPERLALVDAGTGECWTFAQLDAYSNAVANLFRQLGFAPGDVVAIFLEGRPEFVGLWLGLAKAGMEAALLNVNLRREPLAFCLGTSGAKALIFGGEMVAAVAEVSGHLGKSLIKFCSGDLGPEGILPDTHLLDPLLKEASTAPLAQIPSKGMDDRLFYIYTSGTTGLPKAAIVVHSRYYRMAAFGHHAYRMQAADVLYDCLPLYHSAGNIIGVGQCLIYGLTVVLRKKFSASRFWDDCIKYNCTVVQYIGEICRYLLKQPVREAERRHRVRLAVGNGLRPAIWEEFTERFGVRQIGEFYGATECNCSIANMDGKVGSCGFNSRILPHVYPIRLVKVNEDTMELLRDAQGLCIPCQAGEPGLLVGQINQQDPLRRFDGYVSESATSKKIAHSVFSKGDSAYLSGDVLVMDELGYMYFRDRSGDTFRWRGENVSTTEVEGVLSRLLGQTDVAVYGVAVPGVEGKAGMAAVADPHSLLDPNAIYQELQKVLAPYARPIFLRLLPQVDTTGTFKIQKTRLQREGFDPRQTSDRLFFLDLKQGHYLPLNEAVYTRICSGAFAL
Chain of Long-chain fatty acid transport protein 1 (Mus musculus, UniProt Q60714) (Q60714 whole entry): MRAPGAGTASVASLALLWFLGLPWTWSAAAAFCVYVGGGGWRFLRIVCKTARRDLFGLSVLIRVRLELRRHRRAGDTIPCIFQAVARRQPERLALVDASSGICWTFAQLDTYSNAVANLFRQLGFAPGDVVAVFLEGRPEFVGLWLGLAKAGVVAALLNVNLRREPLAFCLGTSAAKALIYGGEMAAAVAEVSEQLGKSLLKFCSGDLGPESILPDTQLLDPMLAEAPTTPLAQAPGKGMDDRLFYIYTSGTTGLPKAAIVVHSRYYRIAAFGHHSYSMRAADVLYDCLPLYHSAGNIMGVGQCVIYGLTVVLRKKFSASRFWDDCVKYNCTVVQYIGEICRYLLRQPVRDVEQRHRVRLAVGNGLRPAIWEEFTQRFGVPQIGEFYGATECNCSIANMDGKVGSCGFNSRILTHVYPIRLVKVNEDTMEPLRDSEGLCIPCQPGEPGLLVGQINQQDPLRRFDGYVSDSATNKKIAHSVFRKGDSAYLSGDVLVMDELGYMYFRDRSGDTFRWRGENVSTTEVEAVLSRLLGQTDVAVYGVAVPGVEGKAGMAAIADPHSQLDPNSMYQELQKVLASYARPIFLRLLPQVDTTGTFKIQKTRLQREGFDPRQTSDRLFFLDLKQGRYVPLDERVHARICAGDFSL

| Structure (SMILES) | IC50 [1] | IC50 [2] | logD [3] | remaining at 0.5 h [4] | further results |
| --- | --- | --- | --- | --- | --- |
| CCN(C(=O)CN1CCN(c2ccc(F)cn2)CC1)c1nc2c(s1)CCCC2 | > 10000 nM | 780 nM |  |  |  |
| O=C(CN1CCN(c2nccs2)CC1)Nc1nc2c(s1)CCCC2 | 7900 nM | 520 nM | 3.8 |  |  |
| O=C(CN1CCN(c2ccc(F)cn2)CC1)c1cnn2ccccc12 | 1100 nM | 330 nM | 2.5 | 84% |  |
| O=C(CN1CCN(c2ccc(F)cn2)CC1)c1cnc2n1CCCC2 | 160 nM | 100 nM | 2.1 | 86% |  |
| O=C(CN1CCN(c2ccncc2)CC1)Nc1nc2c(s1)CCCC2 | > 10000 nM | > 1000 nM | 2 |  |  |
| O=C(CN1CCN(c2ccc(F)cc2)CC1)Nc1nc2c(s1)CCCC2 | 4000 nM | 77 nM | 4.5 | 42% |  |
| O=C(CN1CCN(c2ccc(F)cn2)CC1)c1ncc2ccccn12 | > 10000 nM | > 1000 nM |  |  |  |
| O=C(CN1CCN(c2ccc(F)cc2)CC1)Nc1nc2c(o1)CCCC2 | 5400 nM | 180 nM | 3 | 53% |  |
| Cc1nc2ccccn2c1C(=O)CN1CCN(c2ccccc2)CC1 |  | 3000 nM |  |  |  |
| O=C(CN1CCN(c2ccc(F)cc2)CC1)Nc1nc2ccccc2s1 | > 10000 nM | 490 nM | 4.4 |  |  |
| O=C(CN1CCN(c2ccccn2)CC1)Nc1nc2c(s1)CCCC2 | 4900 nM | 200 nM | 3.9 |  |  |
| Cc1nc(NC(=O)CN2CCN(c3ccc(F)cc3)CC2)sc1C | 1700 nM | 430 nM | 3.7 | 56% |  |
| CC1CCc2sc(NC(=O)CN3CCN(c4ccc(F)cc4)CC3)nc2C1 (stereo unspecified) | 5100 nM | 26 nM | 5.1 | 30% | bioavailability [5]: 62%; fraction unbound [6]: 0.0043; Cmax [7]: 1800 ng/mL; solubility [8]: 0.7 µg/mL (≈ 1.8 µM); fCmax (Mus musculus [9]): 0.0077 µg/mL; solubility [10]: 540 µg/mL (≈ 1390 µM); clearance [11]: 46 mL/min/kg; fraction unbound [12]: 0.0043; inhibition (Mus musculus [13]): inactive; Tmax [14]: 15 min; Kp at 168 h [15]: 0.33; Vd [16]: 1.5 L/kg; AUC [17]: 2300 ng·h/mL; inhibition (Mus musculus [18]): inactive; inhibition (Mus musculus [19]): inactive |
| Cc1ccc(N2CCN(CC(=O)Nc3nc4c(s3)CCCC4)CC2)cc1 | > 10000 nM | 250 nM | 4.8 |  |  |
| O=C(CN1CCN(c2ccc(F)cn2)CC1)c1cnc2ccccn12 | 290 nM | 130 nM | 2.5 | 98% |  |
| O=C(CN1CCN(c2ccc(F)cc2)CC1)Nc1nc2c(s1)CCCCC2 | 2000 nM | 120 nM | 5 |  |  |

| Structure (SMILES) | IC50 [1] | IC50 [2] | logD [3] | remaining at 0.5 h [4] | further results |
| --- | --- | --- | --- | --- | --- |
| O=C(CN1CCN(c2ccc(F)cn2)CC1)Nc1nc2c(o1)CCCC2 | 1700 nM | 100 nM | 2.7 | 63% |  |
| O=C(CN1CCN(c2ccc(F)cc2)CC1)Nc1nccs1 | > 10000 nM | > 1000 nM | 2.8 |  |  |
| O=C(CN1CCN(c2cccc(F)c2)CC1)Nc1nc2c(s1)CCCC2 | > 10000 nM | > 1000 nM |  |  |  |
| O=C(CN1CCN(c2ncccn2)CC1)Nc1nc2c(s1)CCCC2 | > 10000 nM | > 1000 nM | 3.7 |  |  |
| Cc1nc2ccccn2c1C(=O)CN1CCN(c2ccc(F)cn2)CC1 | 390 nM | 430 nM | 2.8 | 52% | inhibition (Mus musculus [20]): inactive; inhibition (Mus musculus [21]): inactive; bioavailability [5]: 21%; Cmax [7]: 2200 ng/mL; solubility [8]: 350 µg/mL (≈ 990 µM); fCmax (Mus musculus [9]): 0.61 µg/mL; solubility [10]: > 700 µg/mL; inhibition (Mus musculus [22]): inactive; fraction unbound [12]: 0.275; clearance [23]: 6.4 mL/min/kg; Tmax [14]: 19.8 min; Vd [24]: 0.2 L/kg; Kp at 168 h [15]: 1.1; AUC [17]: 5500 ng·h/mL |
| CN(C(=O)CN1CCN(c2ccc(F)cn2)CC1)c1nc2c(s1)CCCC2 | 620 nM | 41 nM | 3.9 | 65% |  |
| O=C(CN1CCN(c2ccc(F)cn2)CC1)c1c[nH]c2ccccc12 | > 10000 nM | > 1000 nM |  |  |  |
| O=C(CN1CCN(c2ccccc2)CC1)Nc1nc2c(s1)CCCC2 | 9000 nM | 280 nM | 4.3 |  |  |
| O=C(CN1CCN(c2ccc(F)cn2)CC1)Nc1nc2c(s1)CCCC2 | 600 nM | 46 nM | 4.1 | 63% | inhibition (Mus musculus [25]): inactive; bioavailability [5]: 100%; Cmax [7]: 5500 ng/mL; solubility [8]: 2.4 µg/mL (≈ 6.39 µM); fCmax (Mus musculus [9]): 0.0083 µg/mL; solubility [10]: 700 µg/mL (≈ 1860 µM); fraction unbound [12]: 0.0015; inhibition (Mus musculus [26]): inactive; clearance [23]: 5 mL/min/kg; Tmax [14]: 19.8 min; Vd [24]: 0.57 L/kg; Kp at 168 h [15]: 0.03; AUC [17]: 36000 ng·h/mL; inhibition (Mus musculus [27]): inactive |
| Cc1nc2n(c1C(=O)CN1CCN(c3ccc(F)cn3)CC1)CCCC2 | 400 nM | 190 nM | 2.5 | 55% |  |
| O=C(CN1CCN(c2ccc(F)cc2)CC1)Nc1nc2c(s1)CCC2 | > 10000 nM | 490 nM | 4 |  |  |
| O=C(CN1CCN(c2cccnc2)CC1)Nc1nc2c(s1)CCCC2 | > 10000 nM | > 1000 nM | 3.3 |  |  |
| O=C(CN1CCN(c2ccc(F)cn2)CC1)c1coc2ccccc12 | 1900 nM | 470 nM | 3.9 | 76% |  |
| O=C(CN1CCN(C2CCCCC2)CC1)Nc1nc2c(s1)CCCC2 | > 10000 nM | > 1000 nM | 3 |  |  |
| O=C(CN1CCN(c2ccc(F)cn2)CC1)c1n[nH]c2ccccc12 | > 10000 nM | > 1000 nM | 2.8 |  |  |
| O=C(CN1CCN(C(=O)c2ccccc2)CC1)Nc1nc2c(s1)CCCC2 | > 10000 nM | > 1000 nM | 2.1 |  |  |
